Legend:
Rattus norvegicus [1] = species: Rattus norvegicus; assay: Compound was tested for inhibition of hippocampal excitatory neurotransmission in schaffer collateral -CA1 pyramidal cells; assay type: functional
Method in brief: (§1)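 Transverse hippocampal slices, 450 μm, from 30–90-day-old male Holtzman rats. Held at 30 °C, submerged in stirred medium (10 mM glucose, 124 mM NaCl, 3.3 mM KCl, 2.4 mM MgSO4, 2.5 mM CaCl2, 1.2 mM KH2PO4, 26 mM NaHCO3; 95:5 O2/CO2, pH 7.4). Evoked synaptic field potentials recorded extracellularly; CA1 electrodes in stratum radiatum. Drug started at threshold and doubled every 4 min. IC50 from fraction of uninhibited response versus log concentration.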

Rattus norvegicus [2] = species: Rattus norvegicus; assay: Compound was tested for inhibition of Lateral perforant path(LPP) neurotransmission in hippocampus; assay type: functional; method in brief: as §1
Rattus norvegicus [3] = species: Rattus norvegicus; assay: Compound was tested for inhibition of Medial perforant path(MPP) neurotransmission in hippocampus; assay type: functional
Rattus norvegicus [4] = species: Rattus norvegicus; assay: Compound was evaluated for its ability to displace [3H]APB from rat brain synaptic plasma membrane preparations
[5] = Ratio of IC50 of Lateral perforant path(LPP) to IC50 of [3H]- binding; assay type: tissue-based
Method in brief: (§2)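 Ratio of IC50 values. For line 8, LPP IC50 from slice recording over [3H]APB binding IC50. Each IC50 is a weighted mean of IC50s calculated for each experimental point, or for steep agonist-like curves is read directly from the log concentration–response curve.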

[6] = Ratio of IC50 of Medial perforant path(MPP) to IC50 of Lateral perforant path(LPP); assay type: functional; method in brief: as §2
Rattus norvegicus [7] = species: Rattus norvegicus; assay: Hill coefficient value of compound was evaluated for [3H]-APB binding to rat brain synaptic plasma
Method in brief: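 Rat forebrain synaptic plasma membranes (Holtzman rats, 30–90 days; sucrose gradient, 1.0–1.3 M interface; 3–5 mg protein/mL stock). Membranes ≤200 μg/mL preincubated 5 min at 33 °C, then 1 h at 33 °C. Final: 50 mM HEPES pH 7.4, 10 mM CaCl2, 100 nM DL-[3H]APB, displacer up to 1 mM. Separation by centrifugation, scintillation counting. Nonspecific binding with 1 mM unlabeled ligand. Triplicates on ≥3 membrane preparations.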

Rattus norvegicus [8] = species: Rattus norvegicus; assay: Compound was tested for inhibition of Medial perforant path(MPP) neurotransmission in hippocampus.; assay type: functional
Rattus norvegicus [9] = species: Rattus norvegicus; assay: Compound was tested for inhibition of hippocampal excitatory neurotransmission in schaffer collateral -CA1 pyramidal cells.; assay type: functional; method in brief: as §1

SMILES	IC50 (Rattus norvegicus [1])	IC50 (Rattus norvegicus [2])	IC50 (Rattus norvegicus [3])	IC50 (Rattus norvegicus [4])	Ratio [5]	Ratio [6]	nH (Rattus norvegicus [7])	IC50 (Rattus norvegicus [8])	IC50 (Rattus norvegicus [9])
N[C@@]1(C(=O)O)CCC[C@@H](P(=O)(O)O)C1	9600 µM	5800 µM	10000 µM	750 µM	7.7	1.7	–	–	–
N[C@@]1(C(=O)O)CC[C@@H](P(=O)(O)O)C1	> 10000 µM	130 µM	1850 µM	80 µM	–	–	1	–	–
N[C@@H](CCP(=O)(O)O)C(=O)O	–	2.5 µM	–	1.5 µM	–	18	0.8	45 µM	2500 µM
N[C@@]1(C(=O)O)CCC[C@H](P(=O)(O)O)C1	8100 µM	3100 µM	7300 µM	840 µM	3.7	2.4	–	–	–
N[C@@]1(C(=O)O)CC[C@H](P(=O)(O)O)C1	3800 µM	960 µM	2400 µM	4.7 µM	–	2.5	1	–	–

Source: ChEMBL document CHEMBL1123240 (J Med Chem, 1986)
